Assay results reported in ChEMBL document CHEMBL4613300, “Pharmacophore-Based Virtual Screening for Identification of Negative Modulators of GLI1 as Potential Anticancer Agents” (ACS Med Chem Lett, 2020).
The source made the active and inactive calls. The rule behind the calls is not given here.

Columns and labels:
[1] = biological target: T1, Zinc finger protein GLI1 (Homo sapiens) (UniProt P08151); assay: Inhibition of GLI1 transcriptional activity in human A375 cells assessed as downregulation of PTCH1 mRNA expression at 5 uM incubated for 48 hrs by qPCR analysis; type: cell-based; details: A-375
T1 sequence (whole entry): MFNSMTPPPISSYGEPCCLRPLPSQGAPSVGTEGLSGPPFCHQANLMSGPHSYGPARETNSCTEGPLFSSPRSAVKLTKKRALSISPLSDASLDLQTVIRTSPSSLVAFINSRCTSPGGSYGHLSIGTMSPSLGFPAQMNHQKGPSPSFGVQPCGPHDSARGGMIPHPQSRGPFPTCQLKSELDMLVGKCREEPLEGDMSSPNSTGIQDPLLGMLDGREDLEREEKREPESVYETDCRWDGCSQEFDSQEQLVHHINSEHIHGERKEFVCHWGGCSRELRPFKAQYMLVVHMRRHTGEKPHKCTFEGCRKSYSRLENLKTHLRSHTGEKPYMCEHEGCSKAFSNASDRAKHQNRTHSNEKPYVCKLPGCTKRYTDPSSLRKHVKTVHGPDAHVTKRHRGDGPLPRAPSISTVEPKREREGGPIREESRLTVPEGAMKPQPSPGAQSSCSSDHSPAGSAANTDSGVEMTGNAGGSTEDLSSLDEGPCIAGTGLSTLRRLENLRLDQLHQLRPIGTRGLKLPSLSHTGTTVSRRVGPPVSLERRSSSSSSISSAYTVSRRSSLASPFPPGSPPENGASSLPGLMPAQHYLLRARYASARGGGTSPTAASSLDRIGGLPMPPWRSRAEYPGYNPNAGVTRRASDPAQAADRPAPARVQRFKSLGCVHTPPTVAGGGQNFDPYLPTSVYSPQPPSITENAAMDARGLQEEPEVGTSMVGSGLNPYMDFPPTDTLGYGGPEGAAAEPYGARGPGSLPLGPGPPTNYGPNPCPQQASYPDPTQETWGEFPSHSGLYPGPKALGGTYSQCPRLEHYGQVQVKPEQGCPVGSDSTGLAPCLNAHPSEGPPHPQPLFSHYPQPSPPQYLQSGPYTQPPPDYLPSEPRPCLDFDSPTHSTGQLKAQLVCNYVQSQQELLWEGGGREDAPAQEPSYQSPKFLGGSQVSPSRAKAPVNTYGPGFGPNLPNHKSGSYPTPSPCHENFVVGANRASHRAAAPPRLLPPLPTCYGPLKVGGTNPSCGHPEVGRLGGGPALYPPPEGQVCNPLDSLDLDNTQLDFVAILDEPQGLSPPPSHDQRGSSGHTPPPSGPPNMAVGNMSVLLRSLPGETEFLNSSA
Method in brief: (§1)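 A375 cells treated with compound (5 μM) or DMSO for 48 h. mRNA measured by qPCR as gene/(mean of HPRT and EIF2α) ratio, DMSO control set to 1. Mean ± SD.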

[2] = biological target: T1, Zinc finger protein GLI1 (Homo sapiens); assay: Inhibition of GLI1 transcriptional activity in human A375 cells assessed as downregulation of GLI1 mRNA expression at 5 uM incubated for 48 hrs by qPCR analysis; type: cell-based; details: A-375; method in brief: as §1
[3] = test system: Daoy; assay: Antiproliferative activity against human DaOY cells assessed as reduction in cell viability incubated for 72 hrs by trypan blue or crystal violet staining based assay; type: functional; details: Homo sapiens, Daoy, 72 h; read-out: IC50
[4] = test system: A-375; assay: Antiproliferative activity against human A375 cells transfected with lentivrus-encoding shRNA against GLI1 assessed as reduction in cell viability incubated for 72 hrs by trypan blue or crystal violet staining based assay; type: functional
Method in brief: (§2)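 A375 melanoma cells transduced with control lentivirus (LV-c), LV-shGLI1 or LV-shGLI2, with knockdown checked by Western blot (HSP90 loading control). Cells treated with DMSO or compound at the indicated doses for 72 h, then viability read. Values are mean ± SD of at least three independent experiments.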

[5] = test system: A-375; assay: Antiproliferative activity against human A375 cells assessed as reduction in cell viability incubated for 72 hrs by trypan blue or crystal violet staining based assay; type: functional; details: Homo sapiens, A-375, 72 h; read-out: IC50
[6] = biological target: T2, Zinc finger protein GLI1 (Mus musculus) (UniProt P47806); assay: Inhibition of GLI1 transcriptional activity in HH-responsive mouse NIH3T3 cells assessed as reduction in GLI1 protein expression at 5 uM incubated for 48 hrs in presence of SAG by Western blot analysis; type: cell-based
T2 sequence (whole entry): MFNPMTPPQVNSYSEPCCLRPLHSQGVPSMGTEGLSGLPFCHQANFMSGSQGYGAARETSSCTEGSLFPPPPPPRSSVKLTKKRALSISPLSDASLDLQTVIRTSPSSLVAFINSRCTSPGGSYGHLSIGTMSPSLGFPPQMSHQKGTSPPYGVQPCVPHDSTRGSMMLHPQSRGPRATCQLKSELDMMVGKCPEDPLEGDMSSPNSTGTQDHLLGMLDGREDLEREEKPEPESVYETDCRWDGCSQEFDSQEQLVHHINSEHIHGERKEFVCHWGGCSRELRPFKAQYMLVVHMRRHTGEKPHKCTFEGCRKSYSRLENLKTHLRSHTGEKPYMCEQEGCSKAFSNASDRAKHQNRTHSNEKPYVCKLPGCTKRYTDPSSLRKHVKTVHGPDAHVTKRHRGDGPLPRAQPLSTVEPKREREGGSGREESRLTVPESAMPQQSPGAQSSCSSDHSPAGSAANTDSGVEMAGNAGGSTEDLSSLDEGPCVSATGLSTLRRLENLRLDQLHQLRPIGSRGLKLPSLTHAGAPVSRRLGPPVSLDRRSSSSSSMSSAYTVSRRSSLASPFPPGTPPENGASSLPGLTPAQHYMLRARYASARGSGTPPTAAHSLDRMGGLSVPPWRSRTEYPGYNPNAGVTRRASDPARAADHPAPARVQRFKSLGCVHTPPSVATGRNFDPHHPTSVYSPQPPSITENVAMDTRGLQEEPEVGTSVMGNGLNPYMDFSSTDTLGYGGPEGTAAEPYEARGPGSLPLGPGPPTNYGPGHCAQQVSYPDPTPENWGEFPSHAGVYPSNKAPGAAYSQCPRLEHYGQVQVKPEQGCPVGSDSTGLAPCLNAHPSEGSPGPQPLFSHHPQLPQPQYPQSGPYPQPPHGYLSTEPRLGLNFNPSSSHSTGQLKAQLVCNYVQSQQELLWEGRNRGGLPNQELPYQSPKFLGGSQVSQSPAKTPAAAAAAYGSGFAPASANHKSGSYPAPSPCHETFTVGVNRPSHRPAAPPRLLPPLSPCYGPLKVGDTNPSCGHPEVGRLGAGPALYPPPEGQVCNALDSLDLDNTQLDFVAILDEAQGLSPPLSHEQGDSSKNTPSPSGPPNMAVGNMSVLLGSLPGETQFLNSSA
Method in brief: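 Murine NIH3T3 cells given 100 nM SAG plus compound (5 μM) or DMSO for 48 h. Endogenous GLI1 protein measured by Western blot with HSP90 as loading control, band quantified against SAG-treated cells.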

[7] = biological target: T1, Zinc finger protein GLI1 (Homo sapiens); assay: Inhibition of GLI1 transcriptional activity in human A375 cells assessed as downregulation of Cyclin D1 mRNA expression at 5 uM incubated for 48 hrs by qPCR analysis; type: cell-based; details: A-375; method in brief: as §1
[8] = test system: MCF-10A; assay: Cytotoxicity against human MCF10A cells assessed as reduction in cell viability incubated for 72 hrs by trypan blue or crystal violet staining based assay
[9] = biological target: T2, Zinc finger protein GLI1 (Mus musculus); assay: Inhibition of GLI1 transcriptional activity in HH-responsive mouse NIH3T3 cells assessed as reduction in SAG-induced luciferase activity at 5 uM incubated for 48 hrs by luciferase reporter gene assay relative to control; type: cell-based
Method in brief: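 HH-responsive NIH3T3 cells carrying a GLI-dependent firefly luciferase reporter with renilla control, treated 48 h with 100 nM SAG plus compound (5 μM). Firefly/renilla ratio normalised to SAG-only cells set at 100%, reported as percent inhibition.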

[10] = biological target: T1, Zinc finger protein GLI1 (Homo sapiens); assay: Inhibition of GLI1 transcriptional activity in human A375 cells assessed as downregulation of GLI2 mRNA expression at 5 uM incubated for 48 hrs by qPCR analysis; type: cell-based; details: A-375; method in brief: as §1
[11] = test system: A-375; assay: Antiproliferative activity against human A375 cells transfected with lentivrus-encoding shRNA against GLI2 assessed as reduction in cell viability incubated for 72 hrs by trypan blue or crystal violet staining based assay; type: functional; method in brief: as §2
[12] = biological target: T1, Zinc finger protein GLI1 (Homo sapiens); assay: Inhibition of GLI1 transcriptional activity in human A375 cells assessed as downregulation of HIP1 mRNA expression at 5 uM incubated for 48 hrs by qPCR analysis; type: cell-based; details: A-375; method in brief: as §1

CCOC(=O)c1c(-c2ccccc2)csc1NC(NC(=O)CC)C(Cl)(Cl)Cl (configuration not stated)
inhibition [1]: Active
inhibition [2]: Active
IC50 [3]: 6 µM
Activity [4]: inactive
IC50 [5]: 4.1 µM
inhibition [6]: Active
inhibition [7]: Active
Activity [8]: Non-Toxic
inhibition [9]: 42%
inhibition [10]: Active
Activity [11]: inactive
inhibition [12]: Active
